Columns and labels:
Acetylcholinesterase = Acetylcholinesterase (Electrophorus electricus, UniProt O42275); experiment: Inhibition of electric eel AChE using […] as substrate incubated for 15 mins prior to substrate addition measured after 30 mins by Ellman's method
[1] = Selectivity ratio of IC50 for electric eel AChE to IC50 for equine serum BuChE
[2] = Selectivity ratio of IC50 for equine serum BuChE to IC50 for electric eel AChE
Cholinesterase = Cholinesterase (Equus caballus, UniProt P81908); experiment: Inhibition of equine serum BuChE using S-butyrylthiocholine chloride as substrate incubated for 15 mins prior to substrate addition measured after 30 mins by Ellman's method
Sequence of Cholinesterase (P81908 whole entry): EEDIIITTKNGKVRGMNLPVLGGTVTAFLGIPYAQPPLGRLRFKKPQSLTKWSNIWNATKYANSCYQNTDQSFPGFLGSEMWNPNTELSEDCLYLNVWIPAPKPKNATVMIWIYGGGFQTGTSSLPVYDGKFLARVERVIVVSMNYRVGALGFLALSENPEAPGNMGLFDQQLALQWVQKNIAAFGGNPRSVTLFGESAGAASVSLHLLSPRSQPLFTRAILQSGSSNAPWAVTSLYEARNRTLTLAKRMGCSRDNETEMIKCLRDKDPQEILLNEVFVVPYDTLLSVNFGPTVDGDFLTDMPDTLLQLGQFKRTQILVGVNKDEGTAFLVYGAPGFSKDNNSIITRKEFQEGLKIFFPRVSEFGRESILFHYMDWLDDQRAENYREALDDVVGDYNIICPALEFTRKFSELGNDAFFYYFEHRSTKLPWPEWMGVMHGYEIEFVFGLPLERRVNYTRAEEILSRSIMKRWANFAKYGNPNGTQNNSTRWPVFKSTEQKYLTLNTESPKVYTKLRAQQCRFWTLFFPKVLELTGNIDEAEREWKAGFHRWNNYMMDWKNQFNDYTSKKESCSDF
Summary of the method: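 Modified Ellman method in 0.1 M sodium phosphate buffer, pH 8. Samples were dissolved in DMSO (1 mg/mL stock; 1% DMSO final). Equine serum BChE was preincubated with sample for 15 min at 25 °C. DTNB (10 mM stock) and S-butyrylthiocholine chloride were then added, and absorbance was read at 412 nm after 30 min. Triplicate, blank-corrected, % inhibition versus control.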

[3] = target: Cholinesterase (Equus caballus) (UniProt P81908); experiment: Selectivity ratio of Galanthamine IC50 to compound IC50 for equine BChE
Sequence of Cholinesterase (Equus caballus) (P81908 whole entry): as above

Sequence of Acetylcholinesterase (O42275 whole entry): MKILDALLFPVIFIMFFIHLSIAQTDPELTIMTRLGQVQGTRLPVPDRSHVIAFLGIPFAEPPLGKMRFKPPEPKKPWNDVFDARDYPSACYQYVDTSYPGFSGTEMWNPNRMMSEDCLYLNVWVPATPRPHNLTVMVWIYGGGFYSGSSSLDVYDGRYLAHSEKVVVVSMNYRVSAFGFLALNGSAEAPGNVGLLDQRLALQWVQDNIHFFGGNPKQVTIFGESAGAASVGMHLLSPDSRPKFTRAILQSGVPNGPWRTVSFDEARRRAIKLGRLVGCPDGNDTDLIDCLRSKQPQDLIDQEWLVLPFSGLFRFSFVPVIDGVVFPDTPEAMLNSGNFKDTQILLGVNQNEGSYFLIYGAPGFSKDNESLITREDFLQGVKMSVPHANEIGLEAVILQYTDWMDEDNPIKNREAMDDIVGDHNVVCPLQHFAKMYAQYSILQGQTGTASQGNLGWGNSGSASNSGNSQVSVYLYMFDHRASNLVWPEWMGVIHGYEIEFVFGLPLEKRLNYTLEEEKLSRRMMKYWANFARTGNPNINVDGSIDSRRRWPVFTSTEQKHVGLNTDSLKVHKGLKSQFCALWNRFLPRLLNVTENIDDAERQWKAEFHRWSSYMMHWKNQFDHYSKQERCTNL

Work on `O=[N+]([O-])c1cccc(/C=C2\CNCC3=C2NC(=S)NC3c2cccc([N+](=O)[O-])c2)c1` (stereo not given) yielded an IC50 (Acetylcholinesterase) of 34.3 µM, a Ratio IC50 [1] of 4.25 and a Ratio IC50 [2] of 0.24. For the same compound, the IC50 (Cholinesterase) was 8.09 µM and the Ratio IC50 [3] was 2.

With `O=C1NC2=C(CNC/C2=C\c2ccccc2F)C(c2ccccc2F)N1` (stereo not given) the IC50 (Acetylcholinesterase) was 18.6 µM, the Ratio IC50 [1] was 5.61 and the Ratio IC50 [2] was 0.18. It also gave an IC50 (Cholinesterase) of 3.31 µM and a Ratio IC50 [3] of 2.

`O=C1NC2=C(CNC/C2=C\c2ccc(Cl)cc2)C(c2ccc(Cl)cc2)N1` (stereo not given) gave an IC50 (Acetylcholinesterase) of 36.8 µM, a Ratio IC50 [1] of 2.2 and a Ratio IC50 [2] of 0.45. The IC50 (Cholinesterase) was 16.7 µM and the Ratio IC50 [3] was 2.

`O=C1NC2=C(CNC/C2=C\c2cccc([N+](=O)[O-])c2)C(c2cccc([N+](=O)[O-])c2)N1` (stereo not given) gave an IC50 (Acetylcholinesterase) of 28.3 µM, a Ratio IC50 [1] of 2.73 and a Ratio IC50 [2] of 0.37. It also gave an IC50 (Cholinesterase) of 10.3 µM and a Ratio IC50 [3] of 2.

`Fc1ccccc1/C=C1\CNCC2=C1NC(=S)NC2c1ccccc1F` (stereo not given) gave an IC50 (Acetylcholinesterase) of 40.4 µM, a Ratio IC50 [1] of 6.21 and a Ratio IC50 [2] of 0.16. It also gave an IC50 (Cholinesterase) of 6.5 µM and a Ratio IC50 [3] of 2.

With `S=C1NC2=C(CNC/C2=C\c2ccc(Cl)cc2)C(c2ccc(Cl)cc2)N1` (stereo not given) the IC50 (Acetylcholinesterase) was 2.25 µM, the Ratio IC50 [1] was 0.35 and the Ratio IC50 [2] was 2.78. The IC50 (Cholinesterase) was 6.26 µM and the Ratio IC50 [3] was 2.

`O=C1NC2=C(CNC/C2=C\c2ccccc2Cl)C(c2ccccc2Cl)N1` (stereo not given) showed an IC50 (Acetylcholinesterase) of 24.1 µM, a Ratio IC50 [1] of 9.57 and a Ratio IC50 [2] of 0.1. For the same compound, the IC50 (Cholinesterase) was 2.51 µM and the Ratio IC50 [3] was 2.

With `O=C1NC2=C(CNC/C2=C\c2ccccc2)C(c2ccccc2)N1` (stereo not given) the IC50 (Acetylcholinesterase) was 68.7 µM, the Ratio IC50 [1] was 24 and the Ratio IC50 [2] was 0.04. The IC50 (Cholinesterase) was 2.86 µM and the Ratio IC50 [3] was 2.

`O=C1NC2=C(CNC/C2=C\c2ccc(F)cc2)C(c2ccc(F)cc2)N1` (stereo not given) showed an IC50 (Acetylcholinesterase) of 44.2 µM, a Ratio IC50 [1] of 2.34 and a Ratio IC50 [2] of 0.43. For the same compound, the IC50 (Cholinesterase) was 18.9 µM and the Ratio IC50 [3] was 2.

For `Cc1ccc(/C=C2\CNCC3=C2NC(=S)NC3c2ccc(C)cc2)cc1` (stereo not given), the IC50 (Acetylcholinesterase) was 37.5 µM, the Ratio IC50 [1] was 5.95 and the Ratio IC50 [2] was 0.17. It also gave an IC50 (Cholinesterase) of 6.27 µM and a Ratio IC50 [3] of 2.

In the case of `Fc1ccc(/C=C2\CNCC3=C2NC(=S)NC3c2ccc(F)cc2)cc1` (stereo not given), the IC50 (Acetylcholinesterase) is reported as 37.2 µM, the Ratio IC50 [1] is reported as 1.29 and the Ratio IC50 [2] is reported as 0.77. The IC50 (Cholinesterase) was 28.8 µM and the Ratio IC50 [3] was 2.

Compound `S=C1NC2=C(CNC/C2=C\c2ccc(Cl)cc2Cl)C(c2ccc(Cl)cc2Cl)N1` (stereo not given) has an IC50 (Acetylcholinesterase) of 26.3 µM, a Ratio IC50 [1] of 0.67 and a Ratio IC50 [2] of 1.5. For the same compound, the IC50 (Cholinesterase) was 49.8 µM and the Ratio IC50 [3] was 2.

In the case of `COc1ccccc1/C=C1\CNCC2=C1NC(=O)NC2c1ccccc1OC` (stereo not given), the IC50 (Acetylcholinesterase) is reported as 40.2 µM, the Ratio IC50 [1] is reported as 3.75 and the Ratio IC50 [2] is reported as 0.27. For the same compound, the IC50 (Cholinesterase) was 10.7 µM and the Ratio IC50 [3] was 2.

`Cc1ccc(/C=C2\CNCC3=C2NC(=O)NC3c2ccc(C)cc2)cc1` (stereo not given) showed an IC50 (Acetylcholinesterase) of 46.5 µM, a Ratio IC50 [1] of 6.56 and a Ratio IC50 [2] of 0.15. The IC50 (Cholinesterase) was 7.09 µM and the Ratio IC50 [3] was 2.

Work on `O=C1NC2=C(CNC/C2=C\c2cccc3ccccc23)C(c2cccc3ccccc23)N1` (stereo not given) yielded an IC50 (Acetylcholinesterase) of 13.2 µM, a Ratio IC50 [1] of 2.44 and a Ratio IC50 [2] of 0.41. It also gave an IC50 (Cholinesterase) of 5.39 µM and a Ratio IC50 [3] of 2.

`Cc1ccccc1/C=C1\CNCC2=C1NC(=O)NC2c1ccccc1C` (stereo not given) gave an IC50 (Acetylcholinesterase) of 40.4 µM, a Ratio IC50 [1] of 7.74 and a Ratio IC50 [2] of 0.13. For the same compound, the IC50 (Cholinesterase) was 5.22 µM and the Ratio IC50 [3] was 2.

Compound `COc1ccccc1/C=C1\CNCC2=C1NC(=S)NC2c1ccccc1OC` (stereo not given) has an IC50 (Acetylcholinesterase) of 0.8 µM, a Ratio IC50 [1] of 0.67 and a Ratio IC50 [2] of 1.47. For the same compound, the IC50 (Cholinesterase) was 1.18 µM and the Ratio IC50 [3] was 16.

`S=C1NC2=C(CNC/C2=C\c2ccccc2Cl)C(c2ccccc2Cl)N1` (stereo not given) showed an IC50 (Acetylcholinesterase) of 32.4 µM, a Ratio IC50 [1] of 11.1 and a Ratio IC50 [2] of 0.09. For the same compound, the IC50 (Cholinesterase) was 2.91 µM and the Ratio IC50 [3] was 2.

`O=C1NC2=C(CNC/C2=C\c2ccc(Cl)cc2Cl)C(c2ccc(Cl)cc2Cl)N1` (stereo not given) showed an IC50 (Acetylcholinesterase) of 29.9 µM, a Ratio IC50 [1] of 1.26 and a Ratio IC50 [2] of 0.79. It also gave an IC50 (Cholinesterase) of 23.5 µM and a Ratio IC50 [3] of 2.

In the case of `S=C1NC2=C(CNC/C2=C\c2ccccc2)C(c2ccccc2)N1` (stereo not given), the IC50 (Acetylcholinesterase) is reported as 19.3 µM, the Ratio IC50 [1] is reported as 5.09 and the Ratio IC50 [2] is reported as 0.2. It also gave an IC50 (Cholinesterase) of 3.78 µM and a Ratio IC50 [3] of 2.

With `Cc1ccccc1/C=C1\CNCC2=C1NC(=S)NC2c1ccccc1C` (stereo not given) the IC50 (Acetylcholinesterase) was 39.7 µM, the Ratio IC50 [1] was 12.9 and the Ratio IC50 [2] was 0.08. The IC50 (Cholinesterase) was 3.07 µM and the Ratio IC50 [3] was 2.

`O=C1NC2=C(CNC/C2=C\c2ccc(Br)cc2)C(c2ccc(Br)cc2)N1` (stereo not given) showed an IC50 (Acetylcholinesterase) of 15.9 µM, a Ratio IC50 [1] of 2.54 and a Ratio IC50 [2] of 0.39. It also gave an IC50 (Cholinesterase) of 6.22 µM and a Ratio IC50 [3] of 2.

In the case of `S=C1NC2=C(CNC/C2=C\c2cccc3ccccc23)C(c2cccc3ccccc23)N1` (stereo not given), the IC50 (Acetylcholinesterase) is reported as 1.37 µM, the Ratio IC50 [1] is reported as 0.25 and the Ratio IC50 [2] is reported as 4.07. The IC50 (Cholinesterase) was 5.58 µM and the Ratio IC50 [3] was 2.

`S=C1NC2=C(CNC/C2=C\c2ccc(Br)cc2)C(c2ccc(Br)cc2)N1` (stereo not given) showed an IC50 (Acetylcholinesterase) of 11.9 µM, a Ratio IC50 [1] of 7.2 and a Ratio IC50 [2] of 0.14. The IC50 (Cholinesterase) was 1.65 µM and the Ratio IC50 [3] was 12.

Source: ChEMBL document CHEMBL2385018, “Microwave assisted synthesis, cholinesterase enzymes inhibitory activities and molecular docking studies of new pyridopyrimidine derivatives” (Bioorg Med Chem, 2013)
